Measurements published in ChEMBL document CHEMBL1141647, “Novel ofloxacin derivatives: synthesis, antimycobacterial and toxicological evaluation” (Bioorg Med Chem Lett, 2008).
≈ marks a conversion by molar mass, not a printed value.

Key:
[1] = test system: Mus musculus; experiment: Phototoxic effect in UV light irradiated mouse assessed as number of mouse bearing erythema at 140 mg/kg, after 48 hrs relative to control; format: ADME, organism-based; parameters: dose 140 mg/kg; conditions: in vivo
Procedure, shortened: (§1)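 Mice received 140 mg/kg and were UV-irradiated immediately after dosing, irradiation ending at 4 h. Both ears were scored for erythema at 0, 4, 24, 48, 72 and 96 h, counted as the number of mice with erythema. Vehicle control was 0.5% aqueous sodium carboxymethylcellulose at 10 mL/kg.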

[2] = test system: Mycolicibacterium smegmatis; experiment: Antimycobacterial activity against Mycobacterium smegmatis ATCC 14468 by agar dilution method; format: functional
Procedure, shortened: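 MC² (M. smegmatis) growth inhibition; MIC99 taken as the lowest concentration giving complete inhibition of bacterial growth, in µM.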

[3] = test system: Mus musculus; experiment: Phototoxic effect in UV light irradiated mouse assessed as number of mouse bearing erythema at 140 mg/kg, after 4 hrs relative to control; format: ADME, organism-based; parameters: dose 140 mg/kg; conditions: in vivo; procedure, shortened: as §1
[4] = test system: Mus musculus; experiment: Phototoxic effect in UV light irradiated mouse assessed as ear thickness at 140 mg/kg, after 96 hrs relative to control; format: ADME, organism-based; parameters: dose 140 mg/kg; conditions: in vivo
Procedure, shortened: (§2)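 Mice dosed at 140 mg/kg and exposed to UV immediately after dosing. Irradiation ended at 4 h. Ear thickness (mm) was measured at 0 (pre-dose), 4, 24, 48, 72 and 96 h, left and right ears averaged, mean ± SEM. Comparison was against vehicle controls (0.5% aqueous sodium carboxymethylcellulose, 10 mL/kg) and against the 0 h reading.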

[5] = test system: Mus musculus; experiment: Phototoxic effect in mouse assessed as number of mouse bearing erythema at 140 mg/kg administered before UV light exposure relative to control; format: ADME, organism-based; parameters: dose 140 mg/kg; conditions: in vivo; procedure, shortened: as §1
[6] = molecular target: DNA gyrase subunit A (Mycolicibacterium smegmatis, UniProt Q59556); experiment: Inhibition of Mycobacterium smegmatis DNA gyrase
Sequence of DNA gyrase subunit A (Q59556 whole entry): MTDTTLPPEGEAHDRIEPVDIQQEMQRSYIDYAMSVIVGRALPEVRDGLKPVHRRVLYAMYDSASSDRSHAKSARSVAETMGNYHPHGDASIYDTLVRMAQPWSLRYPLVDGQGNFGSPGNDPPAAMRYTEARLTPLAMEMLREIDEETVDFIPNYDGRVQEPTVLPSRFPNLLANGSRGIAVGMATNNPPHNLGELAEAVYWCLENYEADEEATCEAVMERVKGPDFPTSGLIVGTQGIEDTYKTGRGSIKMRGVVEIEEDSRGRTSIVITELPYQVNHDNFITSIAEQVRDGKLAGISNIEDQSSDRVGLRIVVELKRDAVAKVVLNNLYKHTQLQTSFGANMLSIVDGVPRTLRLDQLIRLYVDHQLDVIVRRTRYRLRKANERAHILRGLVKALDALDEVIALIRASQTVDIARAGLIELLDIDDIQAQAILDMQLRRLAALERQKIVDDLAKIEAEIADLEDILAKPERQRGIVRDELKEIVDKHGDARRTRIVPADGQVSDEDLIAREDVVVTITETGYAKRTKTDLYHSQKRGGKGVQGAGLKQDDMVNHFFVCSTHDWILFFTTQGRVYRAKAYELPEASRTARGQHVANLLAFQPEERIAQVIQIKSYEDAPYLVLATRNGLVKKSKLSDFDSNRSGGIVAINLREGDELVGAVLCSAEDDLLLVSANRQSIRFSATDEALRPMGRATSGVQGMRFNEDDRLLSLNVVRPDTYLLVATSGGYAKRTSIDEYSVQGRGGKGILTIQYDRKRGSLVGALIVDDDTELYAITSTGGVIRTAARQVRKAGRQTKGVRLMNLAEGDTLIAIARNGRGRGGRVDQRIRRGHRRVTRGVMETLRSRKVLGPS
Procedure, shortened: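 Inhibition of DNA supercoiling by M. smegmatis (MC²) gyrase, run under standard assay conditions. Varying compound amounts were tested against a fixed amount of enzyme, and IC50 was derived from that series. Relaxed circular DNA served as marker, 5% DMSO as solvent control, and moxifloxacin at 5 µg/mL as positive control.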

[7] = test system: Mus musculus; experiment: Phototoxic effect in UV light irradiated mouse assessed as ear thickness at 140 mg/kg, after 4 hrs relative to control; format: ADME, organism-based; parameters: dose 140 mg/kg; conditions: in vivo; procedure, shortened: as §2
[8] = test system: Mus musculus; experiment: Phototoxic effect in UV light irradiated mouse assessed as number of mouse bearing erythema at 140 mg/kg, after 72 hrs relative to control; format: ADME, organism-based; parameters: dose 140 mg/kg; conditions: in vivo; procedure, shortened: as §1
[9] = test system: Mycobacterium tuberculosis; experiment: Antimycobacterial activity against Mycobacterium tuberculosis H37Rv by agar dilution method; format: functional
Procedure, shortened: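 MIC99 was taken as the lowest concentration giving complete inhibition of bacterial growth.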

[10] = test system: Mus musculus; experiment: Phototoxic effect in UV light irradiated mouse assessed as number of mouse bearing erythema at 140 mg/kg, after 96 hrs relative to control; format: ADME, organism-based; parameters: dose 140 mg/kg; conditions: in vivo; procedure, shortened: as §1
[11] = test system: Mus musculus; experiment: Phototoxic effect in UV light irradiated mouse assessed as ear thickness at 140 mg/kg, after 48 hrs relative to control; format: ADME, organism-based; parameters: dose 140 mg/kg; conditions: in vivo; procedure, shortened: as §2
[12] = test system: Mus musculus; experiment: Phototoxic effect in mouse assessed as ear thickness at 140 mg/kg administered before UV light exposure relative to control; format: ADME, organism-based; parameters: dose 140 mg/kg; conditions: in vivo; procedure, shortened: as §2
[13] = test system: Mus musculus; experiment: Phototoxic effect in UV light irradiated mouse assessed as number of mouse bearing erythema at 140 mg/kg, after 24 hrs relative to control; format: ADME, organism-based; parameters: dose 140 mg/kg; conditions: in vivo; procedure, shortened: as §1
[14] = test system: Mus musculus; experiment: Phototoxic effect in UV light irradiated mouse assessed as ear thickness at 140 mg/kg, after 72 hrs relative to control; format: ADME, organism-based; parameters: dose 140 mg/kg; conditions: in vivo; procedure, shortened: as §2
[15] = test system: Vero; experiment: Cytotoxicity against african green monkey Vero cells after 72 hrs by MTT assay; format: cell-based; conditions: Chlorocebus sabaeus
Procedure, shortened: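 Vero cells exposed for 72 h; tested up to 62.5 µg/mL. Viability was read as cellular conversion of MTT to formazan, and IC50 was reported in µM.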

[16] = test system: Mus musculus; experiment: Phototoxic effect in UV light irradiated mouse assessed as ear thickness at 140 mg/kg, after 24 hrs relative to control; format: ADME, organism-based; parameters: dose 140 mg/kg; conditions: in vivo; procedure, shortened: as §2

SMILES	MIC99 [2] [µM]	MIC99 [9] [µM]	IC50 [15] [µM]	also measured
CC1COc2c(N3CCN(C(c4ccccc4)c4ccc(Cl)cc4)CC3)c(F)c([N+](=O)[O-])c3c(=O)c(C(=O)O)cn1c23 (stereo not given)	0.66 (≈ 0.391 µg/mL)	2.63 (≈ 1.56 µg/mL)	105	Activity [1]: Non-toxic; Activity [3]: Non-toxic; Activity [4]: 0.31 mm; Activity [5]: Non-toxic; IC50 [6]: 16.9 µM; Activity [7]: 0.28 mm; Activity [8]: Non-toxic; Activity [10]: Non-toxic; Activity [11]: 0.29 mm; Activity [12]: 0.28 mm; Activity [13]: Non-toxic; Activity [14]: 0.29 mm; Activity [16]: 0.28 mm
CC1COc2c(N3CCN(C(=O)c4ccco4)CC3)c(F)c([N+](=O)[O-])c3c(=O)c(C(=O)O)cn1c23 (stereo not given)	3.21 (≈ 1.56 µg/mL)	0.8 (≈ 0.389 µg/mL)	64.2	
CC1COc2c(N3CCN(C(=O)c4ccco4)CC3)c(F)cc3c(=O)c(C(=O)O)cn1c23 (stereo not given)	3.53 (≈ 1.56 µg/mL)	7.09 (≈ 3.13 µg/mL)		Activity [1]: Non-toxic; Activity [4]: 0.3 mm; Activity [5]: Non-toxic; IC50 [6]: > 113 µM; Activity [7]: 0.3 mm; Activity [8]: Non-toxic; Activity [10]: Non-toxic; Activity [11]: 0.29 mm; Activity [12]: 0.29 mm; Activity [13]: Non-toxic; Activity [14]: 0.29 mm; Activity [16]: 0.29 mm
COc1cc2c(cc1OC)CN(c1c(F)c([N+](=O)[O-])c3c(=O)c(C(=O)O)cn4c3c1OCC4C)CC2 (stereo not given)	12.5 (≈ 6.25 µg/mL)	1.56 (≈ 0.779 µg/mL)	62.5	
CC1COc2c(N3CCn4cc(C(=O)O)nc4C3)c(F)c(N)c3c(=O)c(C(=O)O)cn1c23 (stereo not given)	5.28 (≈ 2.34 µg/mL)	0.88 (≈ 0.39 µg/mL)	> 141	
CC1COc2c(N3CCN(Cc4ccc5c(c4)OCO5)CC3)c(F)cc3c(=O)c(C(=O)O)cn1c23 (stereo not given)	26 (≈ 12.5 µg/mL)	6.5 (≈ 3.13 µg/mL)		
CC1COc2c(N3CCC4(CC3)OCCO4)c(F)c([N+](=O)[O-])c3c(=O)c(C(=O)O)cn1c23 (stereo not given)	3.47 (≈ 1.56 µg/mL)	0.21 (≈ 0.0944 µg/mL)	139	
CC1COc2c(N3CCC4(CC3)OCCO4)c(F)cc3c(=O)c(C(=O)O)cn1c23 (stereo not given)	3.86 (≈ 1.56 µg/mL)	0.47 (≈ 0.19 µg/mL)	155	Activity [3]: Toxic; Activity [4]: 0.35 mm; Activity [5]: Non-toxic; IC50 [6]: 124 µM; Activity [7]: 0.37 mm; Activity [10]: Non-toxic; Activity [11]: 0.31 mm; Activity [12]: 0.34 mm; Activity [13]: Toxic; Activity [14]: 0.32 mm; Activity [16]: 0.32 mm
Cc1onc(-c2c(F)cccc2F)c1C(=O)N1CCN(c2c(F)cc3c(=O)c(C(=O)O)cn4c3c2OCC4C)CC1 (stereo not given)	44 (≈ 25 µg/mL)	11 (≈ 6.25 µg/mL)		
CC1COc2c(N3CCN(C(=O)C4COc5ccccc5O4)CC3)c(F)c([N+](=O)[O-])c3c(=O)c(C(=O)O)cn1c23 (stereo not given)	11.3 (≈ 6.25 µg/mL)	2.81 (≈ 1.56 µg/mL)	113	
CC1COc2c(N3CCn4cc(C(=O)O)nc4C3)c(F)cc3c(=O)c(C(=O)O)cn1c23 (stereo not given)	29.2 (≈ 12.5 µg/mL)	0.91 (≈ 0.39 µg/mL)	> 146	
CC1COc2c(N3CCC(n4c(=O)[nH]c5cc(Cl)ccc54)CC3)c(F)cc3c(=O)c(C(=O)O)cn1c23 (stereo not given)	48.7 (≈ 25 µg/mL)	1.52 (≈ 0.78 µg/mL)	> 122	
CC1COc2c(N3CCN(C(=O)C4COc5ccccc5O4)CC3)c(F)cc3c(=O)c(C(=O)O)cn1c23 (stereo not given)	49.1 (≈ 25 µg/mL)	12.3 (≈ 6.25 µg/mL)		
CC1COc2c(N3CCN(C)C(c4ccccc4)C3)c(F)cc3c(=O)c(C(=O)O)cn1c23 (stereo not given)	114 (≈ 50 µg/mL)	14.3 (≈ 6.25 µg/mL)		
CC1COc2c(N3CCC(O)(c4ccc(Cl)cc4)CC3)c(F)c([N+](=O)[O-])c3c(=O)c(C(=O)O)cn1c23 (stereo not given)	6.04 (≈ 3.13 µg/mL)	1.51 (≈ 0.782 µg/mL)	60.4	
CC1CN(c2c(F)c([N+](=O)[O-])c3c(=O)c(C(=O)O)cn4c3c2OCC4C)CC(C)O1 (stereo not given)	1.85 (≈ 0.78 µg/mL)	1.85 (≈ 0.78 µg/mL)	148	IC50 [6]: > 119 µM
